In ChEMBL document CHEMBL4342502, “Synthesis and Antichlamydial Activity of Molecules Based on Dysregulators of Cylindrical Proteases” (J Med Chem, 2020):
Active and inactive are the calls of the source. No cut-off for these calls is given here.

Columns and labels:
Format in all cases: functional, organism-based
Staphylococcus aureus [1] = assay: Antibacterial activity against Staphylococcus aureus JE2 assessed as bacterial growth inhibition at 32 ug/ml measured after 16 hrs by broth microdilution method
Procedure, shortened: (§1)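 Broth microdilution in Mueller Hinton broth, triplicate. Direct colony suspension at 1.5 x 10^8 CFU/mL diluted to ~10^5 CFU/mL. Serial dilutions made from DMSO stocks at 1 mg/mL; vancomycin positive control, blank medium negative control. Incubated 16 h at optimum temperature. MIC is the lowest concentration without visible growth at 600 nm; mean of triplicate determinations.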

Staphylococcus aureus [2] = assay: Antibacterial activity against methicillin-resistant Staphylococcus aureus ATCC 43300 assessed as bacterial growth inhibition at 32 ug/ml measured after 16 hrs by broth microdilution method
Escherichia coli [3] = assay: Antibacterial activity against Escherichia coli ATCC 25922 assessed as bacterial growth inhibition at 32 ug/ml measured after 16 hrs by broth microdilution method
Escherichia coli [4] = assay: Antibacterial activity against Escherichia coli K12 assessed as bacterial growth inhibition at 32 ug/ml measured after 16 hrs by broth microdilution method; conditions: K-12; procedure, shortened: as §1
Pseudomonas aeruginosa = assay: Antibacterial activity against Pseudomonas aeruginosa ATCC 27853 assessed as bacterial growth inhibition at 32 ug/ml measured after 16 hrs by broth microdilution method
Klebsiella pneumoniae = assay: Antibacterial activity against Klebsiella pneumoniae ATCC 700603 assessed as bacterial growth inhibition at 32 ug/ml measured after 16 hrs by broth microdilution method
Acinetobacter baumannii = assay: Antibacterial activity against Acinetobacter baumannii ATCC 19606 assessed as bacterial growth inhibition at 32 ug/ml measured after 16 hrs by broth microdilution method; conditions: ATCC 19606 = CIP 70.34 = JCM 6841
Candida albicans = assay: Antifungal activity against Candida albicans ATCC 90028 assessed as fungal growth inhibition at 32 ug/ml measured after 16 hrs by broth microdilution method
Cryptococcus neoformans = assay: Antifungal activity against Cryptococcus neoformans var. grubii H99 ATCC […] as fungal growth inhibition at 32 ug/ml measured after 16 hrs by broth microdilution method; conditions: var. grubii H99 ATCC 208821
Staphylococcus aureus [5] = assay: Antibacterial activity against Staphylococcus aureus JE2 assessed as bacterial death up to 256 ug/ml measured after 16 hrs by broth microdilution method; procedure, shortened: as §1
Escherichia coli [6] = assay: Antibacterial activity against Escherichia coli K12 assessed as bacterial death up to 256 ug/ml measured after 16 hrs by broth microdilution method; conditions: K-12; procedure, shortened: as §1
Chlamydia trachomatis = assay: Anti-chlamydial activity against Chlamydia trachomatis Serovar LGV-L2 infected in Hep2 cells assessed as inhibition of chlamydial inclusion at 50 ug/ml treated at 8 hrs post infection and measured at 24 hrs post-infection by immunofluorescence assay
Procedure, shortened: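 HEp-2 cells infected with C. trachomatis serovar L2. Compounds at 50 μg/mL added 8 hpi; inclusion number and size assessed by immunofluorescence at 24 hpi against untreated cells. Cell morphology and viability checked by phase-contrast microscopy.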

SMILES | inhibition (Staphylococcus aureus [1]) | inhibition (Staphylococcus aureus [2]) | inhibition (Escherichia coli [3]) | inhibition (Escherichia coli [4]) | inhibition (Pseudomonas aeruginosa) | inhibition (Klebsiella pneumoniae) | inhibition (Acinetobacter baumannii) | inhibition (Candida albicans) | inhibition (Cryptococcus neoformans) | Activity (Staphylococcus aureus [5]) | Activity (Escherichia coli [6]) | inhibition (Chlamydia trachomatis)
NCCBr | inactive | inactive | inactive | inactive | inactive | inactive | inactive | inactive | inactive | inactive | inactive | –
CC(C)(C(=O)NCCCc1ccccc1)S(=O)(=O)c1ccc(Cl)cn1 | – | – | – | – | – | – | – | – | – | – | – | Active
COc1cccc(N2CCN(C(=O)C(C)(C)S(=O)(=O)c3ccc(C(F)(F)F)cn3)CC2)c1 | inactive | inactive | inactive | inactive | inactive | inactive | inactive | inactive | inactive | – | – | Active
CC(C)(C(=O)NCCOc1ccc(Cl)cc1)S(=O)(=O)c1ccccc1 | inactive | inactive | inactive | inactive | inactive | inactive | inactive | inactive | inactive | – | – | inactive
CC(C)(C(=O)NCCOc1ccccc1Cl)S(=O)(=O)c1ccc(C(F)(F)F)cn1 | inactive | inactive | inactive | inactive | inactive | inactive | inactive | inactive | inactive | inactive | inactive | Active
CC(C(=O)N1CCN(c2ccc(Cl)c(Cl)c2)CC1)S(=O)(=O)c1ccc(C(F)(F)F)cn1 (stereo not given) | inactive | inactive | inactive | inactive | inactive | inactive | inactive | inactive | inactive | – | – | inactive
CC(C(=O)NCCCc1ccccc1)S(=O)(=O)c1ccc(C(F)(F)F)cn1 (stereo not given) | inactive | inactive | inactive | inactive | inactive | inactive | inactive | inactive | inactive | – | – | inactive
CC(C)(C(=O)N1CCN(c2ccccn2)CC1)S(=O)(=O)c1ccc(C(F)(F)F)cn1 | inactive | inactive | inactive | inactive | inactive | inactive | inactive | inactive | inactive | – | – | inactive
CC(C)(C(=O)NCCSc1ccccc1)S(=O)(=O)c1ccc(C(F)(F)F)cn1 | – | – | – | – | – | – | – | – | – | – | – | inactive
CC(C)(C(=O)N1CCN(Cc2ccc(F)cc2)CC1)S(=O)(=O)c1ccc(C(F)(F)F)cn1 | inactive | inactive | inactive | inactive | inactive | inactive | inactive | inactive | inactive | – | – | inactive
CC(C)(C(=O)NCCSc1ccccc1Cl)S(=O)(=O)c1ccc(C(F)(F)F)cc1 | inactive | inactive | inactive | inactive | inactive | inactive | inactive | inactive | inactive | – | – | Active
Cc1ccc(C)c(N2CCN(C(=O)C(C)S(=O)(=O)c3ccc(C(F)(F)F)cn3)CC2)c1 (stereo not given) | inactive | inactive | inactive | inactive | inactive | inactive | inactive | inactive | inactive | – | – | inactive
CC(C)(C(=O)N1CCN(c2ccccc2)CC1)S(=O)(=O)c1ccc(C(F)(F)F)cn1 | inactive | inactive | inactive | inactive | inactive | inactive | inactive | inactive | inactive | – | – | inactive
CC(C)(C(=O)NCCOc1ccccc1Cl)S(=O)(=O)c1ccc(C(F)(F)F)cc1 | inactive | inactive | inactive | inactive | inactive | inactive | inactive | inactive | inactive | – | – | Active
CC(C)(C(=O)NCCOc1ccc(Cl)cc1)S(=O)(=O)c1ccc(C(F)(F)F)cn1 | inactive | inactive | inactive | inactive | inactive | inactive | inactive | inactive | inactive | – | – | inactive
Cc1ccccc1N1CCN(C(=O)C(C)S(=O)(=O)c2ccc(C(F)(F)F)cn2)CC1 (stereo not given) | inactive | inactive | inactive | inactive | inactive | inactive | inactive | inactive | inactive | – | – | inactive
CC(C)(C(=O)NCCOc1ccccc1)S(=O)(=O)c1ccccc1 | – | – | – | – | – | – | – | – | – | – | – | inactive
CC(C)(C(=O)NCCOc1ccc(Cl)cc1)S(=O)(=O)c1ccc(C(F)(F)F)cc1 | inactive | inactive | inactive | inactive | inactive | inactive | inactive | inactive | inactive | – | – | inactive
CC(C)(C(=O)NCCCc1ccccc1)S(=O)(=O)c1ccccn1 | inactive | inactive | inactive | inactive | inactive | inactive | inactive | inactive | inactive | – | – | inactive
CC(C)(C(=O)NCCSc1ccc(Cl)cc1)S(=O)(=O)c1ccc(C(F)(F)F)cc1 | inactive | inactive | inactive | inactive | inactive | inactive | inactive | inactive | inactive | – | – | Active
Cc1ccc(C)c(N2CCN(C(=O)C(C)(C)S(=O)(=O)c3ccc(C(F)(F)F)cn3)CC2)c1 | inactive | inactive | inactive | inactive | inactive | inactive | inactive | inactive | inactive | – | – | Active
NCCCc1ccccc1 | inactive | inactive | inactive | inactive | inactive | inactive | inactive | inactive | inactive | – | – | –
